{"source": "PubChem BioAssay AID652250", "about": "(Vanderbilt Specialized Chemistry Center, 2013)", "note": "Calls of active or inactive are those of the source.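 The calls were made as follows: active = compounds leaving under half of the peptide-driven platelet calcium rise; inactive = the rest.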", "data": [{"target": "Proteinase-activated receptor 4 (Homo sapiens) (UniProt Q96RI0)", "sequence (Q96RI0 whole entry, looked up)": "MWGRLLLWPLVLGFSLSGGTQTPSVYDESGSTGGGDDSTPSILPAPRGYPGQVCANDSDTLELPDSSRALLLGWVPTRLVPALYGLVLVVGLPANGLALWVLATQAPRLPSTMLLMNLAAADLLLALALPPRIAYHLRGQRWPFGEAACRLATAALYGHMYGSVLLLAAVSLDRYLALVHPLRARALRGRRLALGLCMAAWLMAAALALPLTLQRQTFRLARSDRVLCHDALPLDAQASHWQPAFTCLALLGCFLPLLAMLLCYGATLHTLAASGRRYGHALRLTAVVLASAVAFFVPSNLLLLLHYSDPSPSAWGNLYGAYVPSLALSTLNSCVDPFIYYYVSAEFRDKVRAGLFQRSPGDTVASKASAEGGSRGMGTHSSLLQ", "assay": "PAR4 antagonists in human platelets, cell-based, single concentration, washed platelets, Fluo4 calcium (AID 652250)", "settings": "PAR4-AP calcium Fluo4 fluorescence", "how_it_was_run": "(§1)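 Material – Fluo4-AM-loaded washed human platelets · Also added – PAR4-activating peptide (PAR4-AP) agonist at 80 µM · Signal – fluorescence at 480/540 nm, 1 s intervals · Read-out – peak minus basal RFU as % of per-donor DMSO control · Benchmarks – PAR4-AP-stimulated DMSO control (100%) · Replicates – triplicate wells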", "units": {"IC50": "µM"}, "values": [{"smiles": "COc1ccc(-c2cn(Cc3cccc(Cl)c3)c3ccccc23)cn1", "IC50": 3.13}, {"smiles": "Fc1ccc(-c2cn(Cc3ccccc3)c3ccccc23)cn1", "IC50": 10}]}, {"target": "Proteinase-activated receptor 4 (Homo sapiens) (UniProt Q96RI0)", "assay": "PAR4 antagonists in human platelets, cell-based, single concentration, washed platelets, Fluo4 calcium (AID 652250)", "settings": "PAR4-AP calcium Fluo4 fluorescence, at 10 µM, stronger effect = lower value", "how_it_was_run": "as §1", "values": [{"smiles": "Cn1cc(CC(=O)NCc2cccs2)c2ccccc21", "% of max PAR4-AP calcium response": "inactive"}, {"smiles": "O=C(Cn1cc(CO)c2ccccc21)Nc1ccc(Cl)cc1", "% of max PAR4-AP calcium response": "inactive"}, {"smiles": "O=C(N/N=C/c1c[nH]c2ccccc12)c1ccn(Cc2ccc(Cl)cc2)n1", "% of max PAR4-AP calcium response": "inactive"}, {"smiles": "Cc1c(C)n(C(=O)CSc2ncccn2)c2ccccc12", "% of max PAR4-AP calcium response": "inactive"}, {"smiles": "S=C(c1cn(CCOc2ccccc2Cl)c2ccccc12)N1CCCCC1", "% of max PAR4-AP calcium response": "39.9%"}, {"smiles": "COc1ccc2c(c1)c(C(=O)CNc1nc(C)cs1)c(C)n2C", "% of max PAR4-AP calcium response": "inactive"}, {"smiles": "O=C(CCc1cn(Cc2ccccc2)c2ccccc12)NCCN1CCOCC1", "% of max PAR4-AP calcium response": "inactive"}, {"smiles": "S=C(c1cn(Cc2ccccc2Cl)c2ccccc12)N1CCCC1", "% of max PAR4-AP calcium response": "inactive"}, {"smiles": "COc1ccc(-n2cc(-c3ccccc3)c3c(NCCO)ncnc32)cc1", "% of max PAR4-AP calcium response": "inactive"}, {"smiles": "COc1ccc(NCC(O)Cn2c(C)c(C)c3ccccc32)cc1", "note": "(stereo not drawn)", "% of max PAR4-AP calcium response": "inactive"}, {"smiles": "O=C(Cn1cc(C(=O)C(F)(F)F)c2ccccc21)NC1CCCC1", "% of max PAR4-AP calcium response": "inactive"}, {"smiles": "COc1ccc(OC)c(NC(=O)Cc2cn(C)c3ccccc23)c1", "% of max PAR4-AP calcium response": "inactive"}, {"smiles": "Fc1cc(-c2cn(Cc3ccccc3)c3ccccc23)cc(F)n1", "% of max PAR4-AP calcium response": "inactive"}, {"smiles": "CN(C)c1ccc(-c2cn(Cc3ccccc3)c3ccccc23)cn1", "% of max PAR4-AP calcium response": "inactive"}, {"smiles": "Fc1cccc(Cn2cc(C(=S)N3CCCCC3)c3ccccc32)c1", "% of max PAR4-AP calcium response": "inactive"}, {"smiles": "Fc1ccc(-c2cn(Cc3ccccc3)c3ccccc23)c(F)n1", "% of max PAR4-AP calcium response": "inactive"}, {"smiles": "O=C(CSc1ncnc2c1c(-c1ccccc1)cn2-c1ccc(F)cc1)c1ccccc1", "% of max PAR4-AP calcium response": "inactive"}, {"smiles": "S=C(c1cn(CCOc2ccccc2)c2ccccc12)N1CCCC1", "% of max PAR4-AP calcium response": "inactive"}, {"smiles": "Cc1nn(-c2ccccc2)c2[nH]c(C(F)(F)F)cc(=O)c12", "% of max PAR4-AP calcium response": "inactive"}, {"smiles": "Cc1c(C)n(CC(O)CNCc2ccccc2)c2ccccc12", "note": "(stereo not drawn)", "% of max PAR4-AP calcium response": "inactive"}, {"smiles": "COc1ccc(OC)c(CNC(=O)CCCc2cn(C)c3ccccc23)c1", "% of max PAR4-AP calcium response": "inactive"}, {"smiles": "N#Cc1ccc(-c2cn(Cc3ccccc3)c3ccccc23)cc1", "% of max PAR4-AP calcium response": "inactive"}, {"smiles": "Cc1cc(-c2cn(Cc3ccccc3)c3ccccc23)cnc1F", "% of max PAR4-AP calcium response": "inactive"}, {"smiles": "O=C(Nc1cccc(Br)c1)c1ccn(C(=O)Nc2ccc(Cl)cc2)n1", "% of max PAR4-AP calcium response": "inactive"}, {"smiles": "Cc1cn(CC(=O)c2ccccc2)c2ccccc12", "% of max PAR4-AP calcium response": "inactive"}, {"smiles": "COc1cc(OC)cc(-c2cn(Cc3ccccc3)c3ccccc23)c1", "% of max PAR4-AP calcium response": "inactive"}, {"smiles": "O=C(Cn1cc(C(=O)C(F)(F)F)c2ccccc21)N1CCCC1", "% of max PAR4-AP calcium response": "inactive"}, {"smiles": "Cc1ccc(C)c(NC(=O)Cn2cc(C(=O)C(F)(F)F)c3ccccc32)c1", "% of max PAR4-AP calcium response": "inactive"}, {"smiles": "CCc1nn(-c2ccccc2)c2nc(-c3ccccc3OC)c3cc(OC)c(OC)cc3c12", "% of max PAR4-AP calcium response": "inactive"}, {"smiles": "Fc1ccc(Cn2cc(C(=S)N3CCOCC3)c3ccccc32)cc1", "% of max PAR4-AP calcium response": "inactive"}, {"smiles": "CC(C)Oc1ccc(-c2cn(Cc3ccccc3)c3ccccc23)cc1", "% of max PAR4-AP calcium response": "inactive"}, {"smiles": "CCCNc1ncnc2c1c(-c1ccccc1)cn2-c1ccccc1", "% of max PAR4-AP calcium response": "inactive"}, {"smiles": "O=C(c1cn(Cc2ccc(F)cc2)c2ccccc12)C(F)(F)F", "% of max PAR4-AP calcium response": "inactive"}, {"smiles": "Cc1cccc(NC(=O)Cn2cc(C(=O)C(F)(F)F)c3ccccc32)c1", "% of max PAR4-AP calcium response": "inactive"}, {"smiles": "COc1ccc(OCCn2cc(C(=O)C(F)(F)F)c3ccccc32)cc1", "% of max PAR4-AP calcium response": "inactive"}, {"smiles": "COc1ccc2c(c1)c(C(C)=O)c(C)n2-c1cccc(Br)c1", "% of max PAR4-AP calcium response": "inactive"}, {"smiles": "CCc1cc(C(=O)Cc2cnn(-c3ccccc3)c2)c(O)cc1O", "% of max PAR4-AP calcium response": "inactive"}, {"smiles": "COCCCNC(=O)Cn1cc(C(=O)C(F)(F)F)c2ccccc21", "% of max PAR4-AP calcium response": "inactive"}, {"smiles": "O=C(c1cn(Cc2ccccc2Cl)c2ccccc12)C(F)(F)F", "% of max PAR4-AP calcium response": "inactive"}, {"smiles": "CCn1ccc(C(=O)Nc2sc(C(=O)OC)c(C)c2C(=O)OC)n1", "% of max PAR4-AP calcium response": "inactive"}, {"smiles": "COc1cc(NC(=O)c2ccc3c(c2)c(C)c(C)n3C)cc(OC)c1", "% of max PAR4-AP calcium response": "inactive"}, {"smiles": "COc1ccc(-n2cc(-c3ccccc3)c3c(=O)[nH]cnc32)cc1", "% of max PAR4-AP calcium response": "inactive"}, {"smiles": "Cc1nc(-c2cnn(-c3ccccc3)c2)c2cc(C)oc2n1", "% of max PAR4-AP calcium response": "inactive"}, {"smiles": "Cn1cc(CC(=O)N2CCN(c3ccc([N+](=O)[O-])cc3)CC2)c2ccccc21", "% of max PAR4-AP calcium response": "inactive"}, {"smiles": "CC(C)NC(=O)CCc1cn(Cc2ccccc2)c2ccccc12", "% of max PAR4-AP calcium response": "inactive"}, {"smiles": "COc1ccc(C)cc1NC(=O)Cc1cn(C)c2ccccc12", "% of max PAR4-AP calcium response": "inactive"}, {"smiles": "O=C(Cn1cc(C(=O)C(F)(F)F)c2cc(Br)ccc21)N1CCCCC1", "% of max PAR4-AP calcium response": "inactive"}, {"smiles": "COc1ccc(C(C[N+](=O)[O-])c2c(-c3ccccc3)n(C)c3ccccc23)cc1", "note": "(stereo not drawn)", "% of max PAR4-AP calcium response": "inactive"}, {"smiles": "O=C(N/N=C/c1ccncc1)c1ccn(Cc2ccc(Cl)cc2Cl)n1", "% of max PAR4-AP calcium response": "inactive"}, {"smiles": "COc1ccc(-n2nc(C(=O)NCCC3=CCCCC3)c3c4ccccc4n(C)c3c2=O)cc1Cl", "% of max PAR4-AP calcium response": "inactive"}, {"smiles": "OCc1cn(Cc2ccccc2Cl)c2ccccc12", "% of max PAR4-AP calcium response": "inactive"}, {"smiles": "OCCCNc1ncnc2c1c(-c1ccccc1)cn2-c1ccc(F)cc1", "% of max PAR4-AP calcium response": "inactive"}, {"smiles": "CC(=O)c1ccc(N2CCN(c3ncnc4c3c(-c3ccccc3)cn4-c3ccccc3)CC2)cc1", "% of max PAR4-AP calcium response": "inactive"}, {"smiles": "c1ccc(-c2cn(-c3ccccc3)c3ncnc(N4CCCC4)c23)cc1", "% of max PAR4-AP calcium response": "inactive"}, {"smiles": "Fc1ccc(CNc2ncnc3c2c(-c2ccccc2)cn3-c2ccc(F)cc2)cc1", "% of max PAR4-AP calcium response": "inactive"}, {"smiles": "Cc1ccc(-n2cc(-c3ccccc3)c3c(N4CC(C)OC(C)C4)ncnc32)cc1", "note": "(stereo not drawn)", "% of max PAR4-AP calcium response": "inactive"}, {"smiles": "Fc1ccc(OCCn2cc(C(=S)N3CCCCC3)c3ccccc32)cc1", "% of max PAR4-AP calcium response": "inactive"}, {"smiles": "Cc1c(C)n(CC(O)CNCCO)c2ccccc12", "note": "(stereo not drawn)", "% of max PAR4-AP calcium response": "inactive"}, {"smiles": "O=C(c1cn(CCOc2ccc3c(c2)OCO3)c2ccc(Br)cc12)C(F)(F)F", "% of max PAR4-AP calcium response": "inactive"}, {"smiles": "CC(=O)n1cc(C(C[N+](=O)[O-])SCc2ccccc2)c2ccccc21", "note": "(stereo not drawn)", "% of max PAR4-AP calcium response": "inactive"}, {"smiles": "CCOc1ccc(NC(=O)Cn2cc(C(=O)C(F)(F)F)c3ccccc32)cc1", "% of max PAR4-AP calcium response": "inactive"}, {"smiles": "Cc1ccc2c(c1)c1c3n2CCN(C(=O)CN2CCN(C(=O)c4ccco4)CC2)C3CCC1", "note": "(stereo not drawn)", "% of max PAR4-AP calcium response": "inactive"}, {"smiles": "FC(F)(F)c1cccc(-n2cc(-c3ccccc3)c3c(NC4CCCC4)ncnc32)c1", "% of max PAR4-AP calcium response": "inactive"}, {"smiles": "O=C(c1ccccc1)n1cc(-c2nc3cc(Cl)ccc3o2)cn1", "% of max PAR4-AP calcium response": "inactive"}, {"smiles": "c1ccc(Cn2cc(CN3CCN(c4ccccc4)CC3)c3ccccc32)cc1", "% of max PAR4-AP calcium response": "inactive"}, {"smiles": "CCN(CCCNC(=O)Cc1cn(C)c2ccccc12)c1ccccc1", "% of max PAR4-AP calcium response": "inactive"}, {"smiles": "Cc1ccc(-n2c(/C=C/c3cn(C)c4ccccc34)nc3ccccc3c2=O)cc1", "% of max PAR4-AP calcium response": "inactive"}, {"smiles": "COc1ccc(-c2cn(Cc3cccc(-c4cccs4)c3)c3ccccc23)cn1", "% of max PAR4-AP calcium response": "inactive"}, {"smiles": "COc1ccc2c(c1)c(C(=O)CNc1nc(C)c(C)s1)c(C)n2C", "% of max PAR4-AP calcium response": "inactive"}, {"smiles": "O=C(c1cn(CCOc2ccccc2F)c2ccccc12)C(F)(F)F", "% of max PAR4-AP calcium response": "inactive"}, {"smiles": "Clc1ccc(-n2cc(-c3ccccc3)c3c(NCc4cccs4)ncnc32)cc1", "% of max PAR4-AP calcium response": "inactive"}, {"smiles": "CCn1c(C(=O)O)c(CC(=O)N(C)c2ccc(F)cc2)c2ccccc21", "% of max PAR4-AP calcium response": "inactive"}, {"smiles": "Cn1cc(CCCC(=O)NCc2cccs2)c2ccccc21", "% of max PAR4-AP calcium response": "inactive"}, {"smiles": "COc1ccc2c(c1)c(CC(=O)N1CCC(C(N)=O)CC1)c(C)n2C(=O)c1ccc(Cl)cc1", "% of max PAR4-AP calcium response": "inactive"}, {"smiles": "COc1ccc2c(c1)c(C(=O)N1CCCC1)c(C)n2Cc1ccccc1", "% of max PAR4-AP calcium response": "inactive"}, {"smiles": "Cn1cc(-c2cn(Cc3ccccc3)c3ccccc23)cn1", "% of max PAR4-AP calcium response": "inactive"}, {"smiles": "OC(CN1CCCCC1)Cn1c2c(c3ccccc31)CCCC2", "note": "(stereo not drawn)", "% of max PAR4-AP calcium response": "inactive"}, {"smiles": "CC(=O)n1cc(-c2ccncc2)c2ccccc21", "% of max PAR4-AP calcium response": "inactive"}, {"smiles": "COc1ccc2c(c1)c(CC(=O)Nc1ccc(Cl)cn1)c(C)n2C(=O)c1ccc(Cl)cc1", "% of max PAR4-AP calcium response": "inactive"}, {"smiles": "CCCOc1ccc(-c2cn(Cc3ccccc3)c3ccccc23)cc1", "% of max PAR4-AP calcium response": "inactive"}, {"smiles": "Fc1ccc(OCCn2cc(C(=S)N3CCOCC3)c3ccccc32)cc1", "% of max PAR4-AP calcium response": "38%"}]}]}
